According to ChEMBL document CHEMBL1671620, “Mutations in the fks1 gene in Candida albicans, C. tropicalis, and C. krusei correlate with elevated caspofungin MICs uncovered in AM3 medium using the method of the European Committee on Antibiotic Susceptibility Testing” (2008):
Values after ≈ are worked out from the molar mass of the structure shown.

Tests used:
Pichia kudriavzevii = assay: Antifungal activity against Candida krusei isolate 1 harboring 1,3-beta-glucan synthase HS1 point mutant grown on AM3 media after 24 hrs by EUCAST microdilution method; settings: isolate 1, 24 h
Candida albicans [1] = assay: Antifungal activity against Candida albicans isolate 10 expressing wild type 1,3-beta-glucan synthase grown on RPMI media after 24 hrs by EUCAST microdilution method; settings: isolate 10, 24 h
Candida albicans [2] = assay: Antifungal activity against Candida albicans isolate 19 harboring 1,3-beta-glucan synthase HS1 point mutant grown on AM3 media after 24 hrs by EUCAST microdilution method; settings: isolate 19, 24 h
Candida albicans [3] = assay: Antifungal activity against Candida albicans isolate 5 expressing wild type 1,3-beta-glucan synthase grown on RPMI media after 24 hrs by EUCAST microdilution method; settings: isolate 5, 24 h
Candida albicans [4] = assay: Antifungal activity against Candida albicans isolate B311 expressing wild type 1,3-beta-glucan synthase grown on AM3 media after 48 hrs by EUCAST microdilution method; assay type: functional; settings: isolate B311, 24 h, in the assay text read “24 hrs” for “48 hrs”
In short: (§1)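 EUCAST (AFST-EUCAST) broth microdilution with caspofungin at 0.015 to 8 μg/ml final, in AM3 with glucose added to 2% final. Final inoculum was 10⁵ yeast cells/ml, with microplates prepared in batches and stored at −20°C. Plates were incubated at 35°C in humid ambient air and read spectrophotometrically after shaking at 24 h and 48 h. MIC was ≥50% growth reduction versus drug-free well; 90% end point also read at both times.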

Candida albicans [5] = assay: Antifungal activity against Candida albicans isolate 13 expressing wild type 1,3-beta-glucan synthase grown on AM3 media after 48 hrs by EUCAST microdilution method; assay type: functional; settings: isolate 13, 24 h, in the assay text read “after 24 hrs” for “after 48 hrs”
In short: as §1

Candida albicans [6] = assay: Antifungal activity against Candida albicans isolate 13 expressing wild type 1,3-beta-glucan synthase grown on RPMI media after 24 hrs by EUCAST microdilution method; settings: isolate 13, 24 h
Candida albicans [7] = assay: Antifungal activity against Candida albicans isolate 12 expressing wild type 1,3-beta-glucan synthase grown on RPMI media after 24 hrs by EUCAST microdilution method; settings: isolate 12, 24 h
Candida tropicalis = assay: Antifungal activity against Candida tropicalis ATCC 750 expressing wild type 1,3-beta-glucan synthase grown on RPMI media after 48 hrs by EUCAST microdilution method; assay type: functional; settings: ATCC 750, 24 h, in the assay text read “24 hrs” for “48 hrs”
In short: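 EUCAST (AFST-EUCAST) broth microdilution with caspofungin at 0.015 to 8 μg/ml final, in RPMI 1640 buffered to pH 7.0 with 0.165 M MOPS and glucose added to 2% final. Final inoculum was 10⁵ yeast cells/ml. Plates were incubated at 35°C in humid ambient air and read spectrophotometrically after shaking at 24 h and 48 h. MIC was ≥50% growth reduction versus drug-free well; 90% end point also read at both times.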

Candida albicans [8] = assay: Antifungal activity against Candida albicans isolate 23 harboring 1,3-beta-glucan synthase HS2 point mutant grown on RPMI media after 24 hrs by EUCAST microdilution method; settings: isolate 23, 24 h
Candida albicans [9] = assay: Antifungal activity against Candida albicans isolate 22 harboring 1,3-beta-glucan synthase HS1 point mutant grown on RPMI media after 24 hrs by EUCAST microdilution method; settings: isolate 22, 24 h
Candida albicans [10] = assay: Antifungal activity against Candida albicans isolate 16 expressing wild type 1,3-beta-glucan synthase grown on AM3 media after 48 hrs by EUCAST microdilution method; assay type: functional; settings: isolate 16, 24 h, in the assay text read “after 24 hrs” for “after 48 hrs”
In short: as §1

Candida albicans [11] = assay: Antifungal activity against Candida albicans isolate 21 harboring 1,3-beta-glucan synthase HS1 point mutant grown on AM3 media after 24 hrs by EUCAST microdilution method; settings: isolate 21, 24 h
Candida albicans [12] = assay: Antifungal activity against Candida albicans isolate 14 expressing wild type 1,3-beta-glucan synthase grown on AM3 media after 48 hrs by EUCAST microdilution method; assay type: functional; settings: isolate 14, 24 h, in the assay text read “after 24 hrs” for “after 48 hrs”
In short: as §1

Candida albicans [13] = assay: Antifungal activity against Candida albicans isolate 14 expressing wild type 1,3-beta-glucan synthase grown on RPMI media after 24 hrs by EUCAST microdilution method; settings: isolate 14, 24 h
Candida albicans [14] = assay: Antifungal activity against Candida albicans isolate 3 expressing wild type 1,3-beta-glucan synthase grown on AM3 media after 48 hrs by EUCAST microdilution method; assay type: functional; settings: isolate 3, 24 h, in the assay text read “after 24 hrs” for “after 48 hrs”
In short: as §1

Candida albicans [15] = assay: Antifungal activity against Candida albicans isolate 6 expressing wild type 1,3-beta-glucan synthase grown on AM3 media after 48 hrs by EUCAST microdilution method; assay type: functional; settings: isolate 6, 24 h, in the assay text read “after 24 hrs” for “after 48 hrs”
In short: as §1

Candida albicans [16] = assay: Antifungal activity against Candida albicans isolate 25 expressing wild type 1,3-beta-glucan synthase grown on AM3 media after 48 hrs by EUCAST microdilution method; assay type: functional; settings: isolate 25, 24 h, in the assay text read “after 24 hrs” for “after 48 hrs”
In short: as §1

Candida albicans [17] = assay: Antifungal activity against Candida albicans isolate 4 expressing wild type 1,3-beta-glucan synthase grown on AM3 media after 48 hrs by EUCAST microdilution method; assay type: functional; settings: isolate 4, 24 h, in the assay text read “after 24 hrs” for “after 48 hrs”
In short: as §1

Candida albicans [18] = assay: Antifungal activity against Candida albicans isolate 17 expressing wild type 1,3-beta-glucan synthase grown on AM3 media after 48 hrs by EUCAST microdilution method; assay type: functional; settings: isolate 17, 24 h, in the assay text read “after 24 hrs” for “after 48 hrs”
In short: as §1

Candida albicans [19] = assay: Antifungal activity against Candida albicans isolate 18 expressing wild type 1,3-beta-glucan synthase grown on RPMI media after 24 hrs by EUCAST microdilution method; settings: isolate 18, 24 h
Candida albicans [20] = assay: Antifungal activity against Candida albicans isolate 21 harboring 1,3-beta-glucan synthase HS1 point mutant grown on RPMI media after 24 hrs by EUCAST microdilution method; settings: isolate 21, 24 h
Candida albicans [21] = assay: Antifungal activity against Candida albicans isolate 1 expressing wild type 1,3-beta-glucan synthase grown on AM3 media after 48 hrs by EUCAST microdilution method; assay type: functional; settings: isolate 1, 24 h, in the assay text read “24 hrs” for “48 hrs”
In short: as §1

Candida albicans [22] = assay: Antifungal activity against Candida albicans isolate 24 harboring 1,3-beta-glucan synthase HS1 point mutant grown on RPMI media after 24 hrs by EUCAST microdilution method; settings: isolate 24, 24 h
Candida albicans [23] = assay: Antifungal activity against Candida albicans isolate 11 expressing wild type 1,3-beta-glucan synthase grown on RPMI media after 24 hrs by EUCAST microdilution method; settings: isolate 11, 24 h

CC[C@H](C)C[C@H](C)CCCCCCCCC(=O)N[C@H]1C[C@@H](O)[C@@H](NCCN)NC(=O)[C@@H]2[C@@H](O)CCN2C(=O)[C@H]([C@H](O)CCN)NC(=O)[C@H]([C@H](O)[C@@H](O)c2ccc(O)cc2)NC(=O)[C@@H]2C[C@@H](O)CN2C(=O)[C@H]([C@@H](C)O)NC1=O [CASPOFUNGIN]
MIC (Pichia kudriavzevii): 4 µg/mL (≈ 3.66 µM) | MIC (Candida albicans [1]): 0.5 µg/mL (≈ 0.457 µM) | MIC (Candida albicans [2]): 0.5 µg/mL (≈ 0.457 µM) | MIC (Candida albicans [3]): 0.5 µg/mL (≈ 0.457 µM) | MIC (Candida albicans [4]): 0.06 µg/mL (≈ 0.0549 µM) | MIC (Candida albicans [5]): 0.03 µg/mL (≈ 0.0274 µM) | MIC (Candida albicans [6]): 0.5 µg/mL (≈ 0.457 µM) | MIC (Candida albicans [7]): 0.5 µg/mL (≈ 0.457 µM) | MIC (Candida tropicalis): 0.5 µg/mL (≈ 0.457 µM) | MIC (Candida albicans [8]): 2 µg/mL (≈ 1.83 µM) | MIC (Candida albicans [9]): 2 µg/mL (≈ 1.83 µM) | MIC (Candida albicans [10]): 0.03 µg/mL (≈ 0.0274 µM) | MIC (Candida albicans [11]): 1 µg/mL (≈ 0.915 µM) | MIC (Candida albicans [12]): 0.03 µg/mL (≈ 0.0274 µM) | MIC (Candida albicans [13]): 1 µg/mL (≈ 0.915 µM) | MIC (Candida albicans [14]): 0.06 µg/mL (≈ 0.0549 µM) | MIC (Candida albicans [15]): 0.03 µg/mL (≈ 0.0274 µM) | MIC (Candida albicans [16]): 0.03 µg/mL (≈ 0.0274 µM) | MIC (Candida albicans [17]): 0.03 µg/mL (≈ 0.0274 µM) | MIC (Candida albicans [18]): 0.03 µg/mL (≈ 0.0274 µM) | MIC (Candida albicans [19]): 1 µg/mL (≈ 0.915 µM) | MIC (Candida albicans [20]): 2 µg/mL (≈ 1.83 µM) | MIC (Candida albicans [21]): 0.03 µg/mL (≈ 0.0274 µM) | MIC (Candida albicans [22]): 4 µg/mL (≈ 3.66 µM) | MIC (Candida albicans [23]): 0.5 µg/mL (≈ 0.457 µM)
